Reference: publication PMC3548935 (Cancer research, 2012)
Blank lines part the entries; values can stand above or below the compound they belong to.

Key:
[1] = system: HUVECs; experiment: Mass spectrometry of peptide inside HUVECs after incubation with FAM-peptide; assay type: cell-based, human; conditions: Fig. S4
[2] = system: 4T1 tumors; conditions: no penetrating peptide; cited from earlier work
[3] = system: orthotopic 4T1 breast tumors; experiment: Tumor treatment study, orthotopic 4T1 breast tumors; assay type: in vivo, mouse; conditions: DOX 3 mg/kg + 4 µmol/kg iNGR i.v. every other day
[4] = system: tumors; conditions: cited from earlier work
[5] = target: NRP-1 (Homo sapiens, UniProt O14786); experiment: Dose-dependent binding of phage to purified NRP-1; conditions: phage-displayed peptide, Fig. 1E; for Phage binding to immobilized NRP-1: anti-T7 phage antibody / HRP detection
Summary of the method: (§1)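 Peptide-displaying T7 phage was added over a range of phage amounts to purified NRP-1 or NRP-2 protein. Bound phage was detected with a rabbit anti-T7 phage antibody followed by an HRP-labeled goat anti-rabbit secondary antibody.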

[6] = target: T1, NRP-2 (Homo sapiens, UniProt O60462); experiment: Dose-dependent binding of phage to purified NRP-2; conditions: phage-displayed peptide, Fig. 1F; for Phage binding to immobilized NRP-2: anti-T7 phage antibody / HRP detection
T1 sequence (O60462 21-931): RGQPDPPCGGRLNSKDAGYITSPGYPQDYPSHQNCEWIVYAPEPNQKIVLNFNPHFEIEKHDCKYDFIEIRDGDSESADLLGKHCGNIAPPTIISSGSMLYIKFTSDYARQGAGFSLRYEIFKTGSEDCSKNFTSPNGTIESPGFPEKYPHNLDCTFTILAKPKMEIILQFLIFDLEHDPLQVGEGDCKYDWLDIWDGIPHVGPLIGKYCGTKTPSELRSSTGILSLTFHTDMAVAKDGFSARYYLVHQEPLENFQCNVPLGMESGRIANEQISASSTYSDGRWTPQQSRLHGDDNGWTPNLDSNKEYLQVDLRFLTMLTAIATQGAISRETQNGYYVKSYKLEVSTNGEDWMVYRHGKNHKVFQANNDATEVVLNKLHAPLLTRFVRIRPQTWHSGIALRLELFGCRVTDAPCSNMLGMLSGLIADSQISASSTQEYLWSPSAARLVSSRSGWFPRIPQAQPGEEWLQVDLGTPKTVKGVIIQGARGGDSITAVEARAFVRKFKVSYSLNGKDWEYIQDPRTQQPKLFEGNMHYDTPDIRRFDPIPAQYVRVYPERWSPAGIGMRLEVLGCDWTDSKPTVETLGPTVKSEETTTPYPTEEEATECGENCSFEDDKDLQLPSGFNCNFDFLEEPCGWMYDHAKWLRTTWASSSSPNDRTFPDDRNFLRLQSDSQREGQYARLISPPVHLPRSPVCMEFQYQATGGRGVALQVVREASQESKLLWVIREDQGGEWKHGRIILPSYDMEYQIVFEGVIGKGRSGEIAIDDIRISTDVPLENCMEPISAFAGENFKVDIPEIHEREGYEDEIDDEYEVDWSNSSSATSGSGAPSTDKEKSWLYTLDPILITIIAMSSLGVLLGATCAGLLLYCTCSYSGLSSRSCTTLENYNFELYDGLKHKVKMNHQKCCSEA
Summary of the method: as §1

Chain of NRP-1 (O14786 22-923): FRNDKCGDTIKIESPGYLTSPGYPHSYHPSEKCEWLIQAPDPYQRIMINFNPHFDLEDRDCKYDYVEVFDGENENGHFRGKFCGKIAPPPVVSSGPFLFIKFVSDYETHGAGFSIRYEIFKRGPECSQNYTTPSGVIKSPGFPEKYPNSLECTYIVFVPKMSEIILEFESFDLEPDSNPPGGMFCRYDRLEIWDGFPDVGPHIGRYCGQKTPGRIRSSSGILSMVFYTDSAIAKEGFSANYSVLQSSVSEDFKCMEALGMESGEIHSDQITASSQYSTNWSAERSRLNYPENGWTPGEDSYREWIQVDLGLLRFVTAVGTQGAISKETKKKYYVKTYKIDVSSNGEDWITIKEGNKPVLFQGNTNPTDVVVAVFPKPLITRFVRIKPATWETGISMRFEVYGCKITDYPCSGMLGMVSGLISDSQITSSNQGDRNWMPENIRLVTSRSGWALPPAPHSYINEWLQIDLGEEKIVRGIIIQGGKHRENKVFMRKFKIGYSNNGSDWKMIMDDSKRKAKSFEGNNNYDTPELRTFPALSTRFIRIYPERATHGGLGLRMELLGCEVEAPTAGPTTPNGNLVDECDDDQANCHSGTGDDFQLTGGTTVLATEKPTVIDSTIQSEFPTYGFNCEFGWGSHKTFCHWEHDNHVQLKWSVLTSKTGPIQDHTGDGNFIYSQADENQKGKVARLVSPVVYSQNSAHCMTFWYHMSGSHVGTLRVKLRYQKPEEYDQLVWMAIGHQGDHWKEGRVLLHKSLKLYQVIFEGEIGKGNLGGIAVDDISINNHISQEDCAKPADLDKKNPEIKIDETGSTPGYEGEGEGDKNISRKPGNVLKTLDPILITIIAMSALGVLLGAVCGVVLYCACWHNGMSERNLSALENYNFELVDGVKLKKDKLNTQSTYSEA

Compound: FAM-CNGRC
Peptide present inside HUVECs after incubation with FAM-peptide [1]: did not penetrate into the cells

Compound: CGKRK
Tumor homing and extravasation of NWs coated with the peptide [2]: brings the NWs to tumor vessels, but does not trigger extravasation

Compound: COc1cccc2c1C(=O)c1c(O)c3c(c(O)c1C2=O)C[C@@](O)(C(=O)CO)C[C@@H]3O[C@H]1C[C@H](N)[C@H](O)[C@H](C)O1 [Doxorubicin, doxorubicin]
Efficacy of doxorubicin given together with iNGR [3]: significantly more efficacious than the drug alone

Compound: CGNKRTRGC [LyP-1]
Tumor penetration [4]: penetrates into tumors through the CendR/NRP mechanism

Phage binding to immobilized NRP-1 [5]: bound to the NRPs
Affinity for NRP-1 compared with iRGDt [5]: higher affinity
Phage binding to immobilized NRP-2 [6]: bound to the NRPs
Affinity for NRP-2 compared with iRGDt [6]: higher affinity
Compound: CRNGR [iNGRt]

Phage binding to immobilized NRP-1 [5]: bound to the NRPs
Phage binding to immobilized NRP-2 [6]: bound to the NRPs
Compound: CRGDK [iRGDt]
